Bioassay records (PubChem)
CDK5 p35 inh – blocks human CDK5/p35 kinase activity. Q00535+Q15078. Recombinant CDK5/p35, ADP-Glo luminescence, 60 min. inhibition, % at 10 µM. 330,000 compounds, 0.01% hits;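 active = highest replicate inhibition of at least 50% and at least 75% of replicates reaching 50%; inconclusive = only one of the two criteria met; inactive = both criteria failed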;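 also: plate controls were DMSO neutral control for no effect and GW8510 at 10 µM for full effect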
Target sequence (Q00535 whole entry, looked up): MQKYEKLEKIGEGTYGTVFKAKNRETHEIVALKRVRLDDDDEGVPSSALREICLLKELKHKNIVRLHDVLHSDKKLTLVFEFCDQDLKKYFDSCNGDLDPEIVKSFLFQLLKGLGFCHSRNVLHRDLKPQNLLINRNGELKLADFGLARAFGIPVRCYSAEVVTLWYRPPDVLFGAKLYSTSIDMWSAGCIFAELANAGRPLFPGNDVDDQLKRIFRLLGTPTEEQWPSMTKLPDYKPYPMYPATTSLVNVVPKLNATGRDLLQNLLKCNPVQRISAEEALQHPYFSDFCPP
Target sequence (Q15078 whole entry, looked up): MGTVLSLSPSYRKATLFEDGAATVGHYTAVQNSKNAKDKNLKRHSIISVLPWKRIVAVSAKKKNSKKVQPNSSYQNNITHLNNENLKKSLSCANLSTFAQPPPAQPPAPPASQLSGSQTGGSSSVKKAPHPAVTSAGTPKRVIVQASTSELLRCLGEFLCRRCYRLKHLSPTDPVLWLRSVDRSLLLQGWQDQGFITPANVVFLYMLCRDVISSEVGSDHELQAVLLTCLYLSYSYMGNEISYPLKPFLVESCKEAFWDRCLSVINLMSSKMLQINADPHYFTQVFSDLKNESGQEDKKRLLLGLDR
PAX8 reporter – inhibitors of PAX8 transcriptional activity in RMG-I cells; AID 652154; inhibition, % at 12.6 µM; 360,000 compounds, 1.2% hits; RMG-I TPO-luciferase reporter, SteadyGlo, 24 h;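 active = mean replicate inhibition at least 60% with every replicate also reaching 60%; inconclusive = only one of the two criteria is met; inactive = mean below 60% and not all replicates reaching 60%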;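 also: luciferase light reporting Pax8 driven TPO promoter activity; plate controls were median of neutral control wells for no effect and mitoxantrone controls for full effect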
HIV Env fusion – inhibitors of HIV Env-mediated cell fusion; AID 651610; HeLa-JRFL Env/CEM21 cell fusion, luciferase; inhibition, % at 12.3 µM; 360,000 compounds, 1.1% hits;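 active = mean replicate inhibition score of at least 50 and every replicate individually at or above 50; inconclusive = only one of the two criteria met; inactive = mean below 50 and not all replicates reaching 50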;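 also: 0% = plate neutral controls and 100% = maraviroc near 300 nM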
Cneo AK release – Cryptococcus neoformans lysis via adenylate kinase release | C. neoformans lysis, adenylate kinase release luminescence, 4 h; normalised: neutral wells 0, clomiphene wells 100 | lysis activity, % at 15 µM | 360,000 compounds, 0.2% hits | AID 651654;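 active = mean lysis activity across replicates of at least 80%, whatever share of replicates individually reach that level; inactive = mean lysis activity below 80%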
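Material – Cryptococcus neoformans yeast cells · Quantity – 5 × 10^6 yeast cells/mL · Buffer or medium – YPD medium · Compound – single dose · Timing – 4 h static compound exposure, 37 °C, read 1 h post-reagent · Signal – adenylate kinase release luminescence · Read-out basis – lysis from increased AK signal · Benchmarks – Clomiphene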
dFosB act – mouse delta FosB homodimer activation | AID 493131 | activation, % at 25 µM | P13346 | purified delta FosB, TAMRA-CDK5 oligo fluorescence polarization; percent of positive-control signal above neutral wells | 340,000 compounds, 0.99% hits;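 active = mean activation above about 17%, with every replicate also reaching it, limit read from the data, passing the limit was not always enough; inconclusive = only one of the two conditions met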
INS-1E GSIS act – primary screen for activators of insulin secretion dependent on glucose, INS-1E cells, GLuc reporter luminescence; 370,000 compounds, 0.61% hits; AID 743287; INS-1E GLuc reporter insulin secretion, 2-3 h; activation, % at 16.6 µM;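 active = lowest replicate activation of at least 40%, so every replicate reaches that level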;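 also: 0% = median of neutral control wells and 100% = median of IBMX positive control wells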
The depositor's hits bear a star; [ ] = remark or other dose. This is a sample that favours compounds with a hit; in the whole collection about 2.9% have one here.

Results for O=C1N/C(=N\N=C\c2cccs2)SC1Cc1cccc(Cl)c1 (configuration not stated) ?
CDK5 p35 inh: -2; PAX8 reporter: 6; HIV Env fusion: -2; dFosB act: 15; INS-1E GSIS act: 86*

Results for O=C(O)c1ccc(COc2ccccc2[N+](=O)[O-])o1 ?
CDK5 p35 inh: 0; PAX8 reporter: 2; HIV Env fusion: 0; Cneo AK release: 1; dFosB act: -3; INS-1E GSIS act: 5

What do the screens show for `CN(CCc1cn[nH]c1)Cc1nc(C(c2ccccc2)c2ccccc2)no1`?
CDK5 p35 inh: -1; PAX8 reporter: 144*; HIV Env fusion: -9; Cneo AK release: -2; dFosB act: 2; INS-1E GSIS act: 27

Results for C[C@@H]1CN([C@@H](C)CO)C(=O)Cc2cc(N(C)C)ccc2O[C@H]1CN(C)Cc1ccc2c(c1)OCO2 ?
PAX8 reporter: 5; HIV Env fusion: 3[16.7 µM]; Cneo AK release: 1; INS-1E GSIS act: 14

Results for C[C@@H]1CN([C@@H](C)CO)C(=O)c2cccc(NS(C)(=O)=O)c2O[C@@H]1CN(C)C(=O)Nc1ccc(F)cc1 ?
PAX8 reporter: 9; Cneo AK release: 0; INS-1E GSIS act: -11

Results for COCC(=O)N1C[C@@H](C)[C@@H](OC)CN(C)C(=O)c2ccc(NC(=O)NC(C)C)cc2OC[C@@H]1C ?
Cneo AK release: 2; INS-1E GSIS act: 7

What do the screens show for `O=C(N/N=C/c1cccnc1)c1ccc(NC(=O)c2cccc(Cl)c2)cc1`?
CDK5 p35 inh: 0; PAX8 reporter: 15; HIV Env fusion: 14; Cneo AK release: -2; dFosB act: 46*; INS-1E GSIS act: 4

What do the screens show for `C[C@@H]1CN([C@H](C)CO)S(=O)(=O)c2ccc(-c3cncnc3)cc2O[C@@H]1CN(C)C(=O)C1CC1`?
HIV Env fusion: 2[16.7 µM]; INS-1E GSIS act: 3

Results for C[C@@H]1CCCCO[C@H](CN(C)Cc2ccc(C(F)(F)F)cc2)[C@@H](C)CN([C@@H](C)CO)C(=O)c2cc(NC(=O)Nc3ccc4c(c3)OCO4)ccc2O1 ?
PAX8 reporter: 65*; HIV Env fusion: 22[16.7 µM]; Cneo AK release: -5; INS-1E GSIS act: -17

What do the screens show for `C[C@H]1CCCCO[C@@H](CN(C)Cc2ccccc2)[C@@H](C)CN([C@@H](C)CO)C(=O)c2cc(NC(=O)Nc3ccc(F)cc3)ccc2O1`?
PAX8 reporter: 49; HIV Env fusion: 70*[16.7 µM]; Cneo AK release: 4; INS-1E GSIS act: -28

Results for CC1CCC(NC(=O)C2COc3ccccc3O2)CC1 (configuration not stated) ?
CDK5 p35 inh: 0; HIV Env fusion: -8; dFosB act: 0; INS-1E GSIS act: 57*

How did C[C@@H]1CN([C@H](C)CO)C(=O)c2cccc(NS(C)(=O)=O)c2O[C@@H]1CN(C)C(=O)Nc1ccc2c(c1)OCO2 do in these assays?
HIV Env fusion: -16[16.7 µM]; Cneo AK release: -1; INS-1E GSIS act: -1

What do the screens show for `CCOc1ccccc1N1CCN(Cc2cccc(OC)c2O)CC1`?
CDK5 p35 inh: -1; HIV Env fusion: 10; dFosB act: -11; INS-1E GSIS act: 8

What do the screens show for `Cc1ccccc1-c1cnc2c(c1)C(=O)N([C@H](C)CO)C[C@@H](C)[C@@H](CN(C)Cc1cccnc1)O2`?
HIV Env fusion: -1[16.7 µM]; Cneo AK release: -3; INS-1E GSIS act: 36

Results for C=C1C(=O)OC2CC1C(OC(C)=O)CC(C)=CCCC(C)=CCCC2(C)O (configuration not stated) ?
Cneo AK release: -1; INS-1E GSIS act: 0

Results for Cc1ccsc1/C=N/Nc1ccc(C(=O)O)cc1 ?
CDK5 p35 inh: -2; PAX8 reporter: 78*; HIV Env fusion: 52; Cneo AK release: -2; dFosB act: 3; INS-1E GSIS act: 5

Results for CCCCn1c(=O)[nH]c(=O)c2c1nc(CN1C(=O)c3ccccc3S1(=O)=O)n2CCC ?
CDK5 p35 inh: -1; Cneo AK release: -2; dFosB act: 0

How did CCCCC1(Cc2cccc([N+](=O)[O-])c2)C(=O)N(c2ccccc2)N(c2ccccc2)C1=O do in these assays?
CDK5 p35 inh: -1; PAX8 reporter: 38; HIV Env fusion: 120*; Cneo AK release: 0; dFosB act: -5

Results for CO[C@H]1CN(C)C(=O)c2cc(NC(=O)NC(C)C)ccc2OC[C@@H](C)N(CC2CC2)C[C@H]1C ?
PAX8 reporter: -9; HIV Env fusion: -1[16.7 µM]; Cneo AK release: -3; INS-1E GSIS act: -6

Results for C=C1CCN(C(CC(C)C)C(=O)OC)S(=O)(=O)c2ccccc21 (configuration not stated) ?
CDK5 p35 inh: -3; PAX8 reporter: -2; HIV Env fusion: 22; Cneo AK release: 0; dFosB act: 7; INS-1E GSIS act: -38

What do the screens show for `CO[C@H]1CN(C)C(=O)c2cc(NS(C)(=O)=O)ccc2OC[C@@H](C)N(Cc2ccccn2)C[C@@H]1C`?
INS-1E GSIS act: -3

How did Cc1ccccc1S(=O)(=O)N(C)C[C@@H]1OCc2cn(nn2)CCCC(=O)N([C@H](C)CO)C[C@@H]1C do in these assays?
HIV Env fusion: 13[16.7 µM]; Cneo AK release: 5; INS-1E GSIS act: 5

What do the screens show for `Cc1cc(=O)[nH]c2c1c(C)nn2C1CCCC1`?
CDK5 p35 inh: 0; HIV Env fusion: -8; Cneo AK release: 0; dFosB act: -4; INS-1E GSIS act: 53*

How did C[C@@H]1O[C@@H](OC[C@H]2O[C@@H](Oc3c(-c4ccc(O)c(O)c4)oc4cc(O)cc(O)c4c3=O)[C@H](O)[C@@H](O)[C@@H]2O)[C@H](O)[C@H](O)[C@H]1O do in these assays?
CDK5 p35 inh: 0; PAX8 reporter: -16; HIV Env fusion: -18; Cneo AK release: -2; dFosB act: 12; INS-1E GSIS act: 12

What do the screens show for `COc1ccc(S(=O)(=O)/N=C2\C=C(Nc3ccc(O)cc3)C(=O)c3ccccc32)cc1`?
CDK5 p35 inh: 5; PAX8 reporter: 108*; HIV Env fusion: 75*; Cneo AK release: 0; dFosB act: -9; INS-1E GSIS act: -13

What do the screens show for `COc1ccc(-n2c(C)cc(-c3csc(N)n3)c2C)cc1`?
CDK5 p35 inh: 0; HIV Env fusion: -3; Cneo AK release: -2; dFosB act: 25*; INS-1E GSIS act: -19

Results for COc1ccc(S(=O)(=O)N[C@@H]2C=C[C@H](CC(=O)N3CCC(Cc4ccccc4)CC3)O[C@@H]2CO)cc1 ?
PAX8 reporter: 16; HIV Env fusion: 63*[16.7 µM]; Cneo AK release: 3; INS-1E GSIS act: -39

How did Cc1noc(C)c1NC(=O)Nc1ccc2c(c1)C(=O)N([C@H](C)CO)C[C@@H](C)[C@@H](CN(C)Cc1ccc3c(c1)OCO3)O2 do in these assays?
PAX8 reporter: -6; Cneo AK release: 43; INS-1E GSIS act: -11

Results for CCC(=O)C(C#N)(c1ccc(OC)c(OC)c1)C(C)C (configuration not stated) ?
CDK5 p35 inh: 1; PAX8 reporter: -15; HIV Env fusion: 1; Cneo AK release: 0; dFosB act: 5; INS-1E GSIS act: 82*
